Measured values published in ChEMBL document CHEMBL4619796, “Discovery of 3-Quinazolin-4(3H)-on-3-yl-2,N-dimethylpropanamides as Orally Active and Selective PI3Kα Inhibitors” (ACS Med Chem Lett, 2020).

Experiments:
[1] = Inhibition of PI3K in human MCF7 cells assessed as reduction in AKT phosphorylation at residue S473 incubated for 2 hrs followed by insulin addition by ELISA; format: cell-based; details: MCF7, 2 h
[2] = Oral bioavailability in BALB/c mouse at 10 mg/kg by HPLC analysis; format: ADME, organism-based; details: in vivo
[3] = system: BT-474; assay: Antitumor activity against PI3KCA mutant human BT474 cells xenografted in BALB/c nude mouse assessed as tumor growth inhibition at 30 mg/kg, po administered once daily for 21 days by caliper method relative to control; format: functional; details: BT-474, po, 504 h, read-out: TGI
Summary of the method: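 BT-474 (PIK3CA mutant human breast ductal carcinoma) subcutaneous xenografts in Balb/c nude mice. Oral dosing once daily for 21 days. Vehicle 0.5% MC + 0.2% Tween 80. Read-out is tumor growth inhibition.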

[4] = molecular target: Phosphatidylinositol 4,5-bisphosphate 3-kinase catalytic subunit alpha isoform (Homo sapiens, UniProt P42336); assay: Inhibition of PI3Kalpha in human BT474 cells expressing P3KCA mutant assessed as reduction in AKT phosphorylation at residue S473 incubated for 2 hrs followed by insulin addition by ELISA; format: cell-based; details: bt-474
Summary of the method: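 Akt phosphorylation was measured in the PIK3CA mutant human breast ductal carcinoma BT-474 cell line, used as a PI3Kα-sensitive cellular readout. IC50 determined.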

[5] = system: BT-474; assay: Antitumor activity against PI3KCA mutant human BT474 cells xenografted in BALB/c nude mouse assessed as tumor growth inhibition at 30 mg/kg, po administered once daily and measured after 30 days by caliper method relative to control; format: functional; details: BT-474, po, 720 h, read-out: TGI
[6] = system: BT-474; assay: Antitumor activity against PI3KCA mutant human BT474 cells xenografted in po dosed BALB/c nude mouse assessed as tumor growth inhibition administered once daily and measured after 30 days by caliper method; format: functional, organism-based
[7] = system: Mus musculus; assay: In vivo inhibition of PI3K in BALB/c nude mouse xenografted with PI3KCA mutant human BT474 cells assessed as reduction in AKT phosphorylation at 15 to 40 mg/kg, po administered once daily by Western blot analysis; format: functional, organism-based; details: BT-474, TDE = time-dependent effect
Summary of the method: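 Mice bearing BT-474 subcutaneous xenografts were dosed orally in vehicle 0.5% MC + 0.2% Tween 80. Tumor Akt phosphorylation was assessed for time and dose dependence.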

[8] = Clearance in Sprague-Dawley rat at 1 mg/kg, iv by HPLC analysis; format: ADME, organism-based; details: in vivo
[9] = Metabolic stability in CD-1 mouse liver microsomes assessed as parent compound remaining at 10 uM preincubated for 10 mins in water bath followed by NADPH addition and measured after 60 mins by LC-MS/MS analysis; format: ADME, Microsome; details: read-out: Stability

Sequence of Phosphatidylinositol 4,5-bisphosphate 3-kinase catalytic subunit alpha isoform (P42336 whole entry, looked up, canonical isoform): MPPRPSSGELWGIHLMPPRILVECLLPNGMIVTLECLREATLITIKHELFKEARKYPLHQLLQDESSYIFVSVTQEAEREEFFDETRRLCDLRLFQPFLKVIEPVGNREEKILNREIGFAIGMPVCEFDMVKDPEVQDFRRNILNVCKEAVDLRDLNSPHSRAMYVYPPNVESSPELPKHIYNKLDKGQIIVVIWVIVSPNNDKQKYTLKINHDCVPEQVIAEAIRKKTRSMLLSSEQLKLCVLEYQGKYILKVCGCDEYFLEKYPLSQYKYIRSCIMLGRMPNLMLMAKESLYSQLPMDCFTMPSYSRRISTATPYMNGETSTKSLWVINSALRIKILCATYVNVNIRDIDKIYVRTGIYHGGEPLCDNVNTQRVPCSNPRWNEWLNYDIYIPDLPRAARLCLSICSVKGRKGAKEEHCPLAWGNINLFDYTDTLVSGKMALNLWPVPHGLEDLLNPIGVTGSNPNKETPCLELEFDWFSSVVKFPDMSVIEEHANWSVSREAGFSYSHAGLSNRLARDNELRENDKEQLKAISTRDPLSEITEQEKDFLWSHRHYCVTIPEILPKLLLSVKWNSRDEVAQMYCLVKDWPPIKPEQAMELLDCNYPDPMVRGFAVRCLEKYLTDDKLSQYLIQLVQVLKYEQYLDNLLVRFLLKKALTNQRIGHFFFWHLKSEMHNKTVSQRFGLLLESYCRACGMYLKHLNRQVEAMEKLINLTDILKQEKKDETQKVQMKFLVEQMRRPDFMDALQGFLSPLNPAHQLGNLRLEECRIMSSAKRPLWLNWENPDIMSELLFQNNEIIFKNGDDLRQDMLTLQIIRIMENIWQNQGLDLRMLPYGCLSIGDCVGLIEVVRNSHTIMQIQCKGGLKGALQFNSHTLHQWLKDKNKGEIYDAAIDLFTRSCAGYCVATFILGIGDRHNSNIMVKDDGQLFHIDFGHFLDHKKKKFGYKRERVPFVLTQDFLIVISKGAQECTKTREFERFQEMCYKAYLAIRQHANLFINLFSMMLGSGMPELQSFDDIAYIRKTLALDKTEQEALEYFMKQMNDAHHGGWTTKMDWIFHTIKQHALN

Structure (SMILES): CNC(=O)[C@H](C)Cn1cnc2ccc(-c3cnc(OC)c(NS(=O)(=O)c4ccc(F)cc4Cl)c3)cc2c1=O
- IC50 [1]: 32.9 nM
- bioavailability [2]: 59.4%
- inhibition in vivo at 30 mg/kg [3]: 73%
- IC50 [4]: 12.1 nM
- inhibition in vivo at 30 mg/kg [5]: 86%
- TGI [6]: Dose-dependent effect
- inhibition [7]: Tde
- clearance [8]: 5.28 mL/min/kg
- remaining at 1 h, 10 µM [9]: 32.7%
